Experimental data taken from ChEMBL document CHEMBL3994591, “Novel ferulic amide derivatives with tertiary amine side chain as acetylcholinesterase and butyrylcholinesterase inhibitors: The influence of carbon spacer length, alkylamine and aromatic group” (Eur J Med Chem, 2017).

How the values were obtained:
Homo sapiens = species: Homo sapiens; test: Selectivity index, ratio of IC50 for butyrylcholinesterase (unknown origin) to IC50 for acetylcholinesterase (unknown origin)
Acetylcholinesterase = Acetylcholinesterase (Homo sapiens, UniProt P22303); test: Inhibition of acetylcholinesterase (unknown origin) using acetylthiocholine iodide as substrate after 25 mins by Ellmann method
Procedure, shortened: (§1)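 Modified Ellman assay, triplicate. Compounds dissolved in Tween 80, diluted with water to five concentrations. Mix: enzyme […], substrate (acetylthiocholine iodide or butyrylthiocholine iodide) and test compound in phosphoric acid buffer, pH 8.0, 0.1 mol/L. Incubated 25 min at 30 °C, then terminated. IC50 reported as mean ± SD of three experiments.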

[1] = Octanol-water partition coefficient, log P of the compound at pH 7.4 by shake flask method; type: physicochemical
Procedure, shortened: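 Shake flask partition between octanol and PBS (pH 7.4). Mixture shaken at 37 °C overnight, then centrifuged at 2000 rpm for 20 min. Phases analysed by C18 HPLC with methanol-0.1% TEA (85:15, v/v) at 1.0 mL/min and 32 °C, detection at 322 nm. Run in triplicate, log P calculated.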

Cholinesterase = Cholinesterase (Homo sapiens, UniProt P06276); test: Inhibition of butyrylcholinesterase (unknown origin) using butyrylthiocholine iodide as substrate after 25 mins by Ellmann method; procedure, shortened: as §1
[2] = Inhibition of carboxylesterase (unknown origin) using 4-nitrophenyl acetate as substrate by UV-Vis spectrophotometer; set-up: species or system Homo sapiens
Procedure, shortened: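 Read-out was 4-nitrophenol released by CaE hydrolysis of 1.0 mmol/L 4-nitrophenyl acetate, measured at 405 nm. Reactions ran in 100 mmol/L potassium phosphate buffer, pH 8.0, at 25 °C. CaE activity was taken as proportional to 4-nitrophenol concentration.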

Acetylcholinesterase, sequence (P22303 whole entry): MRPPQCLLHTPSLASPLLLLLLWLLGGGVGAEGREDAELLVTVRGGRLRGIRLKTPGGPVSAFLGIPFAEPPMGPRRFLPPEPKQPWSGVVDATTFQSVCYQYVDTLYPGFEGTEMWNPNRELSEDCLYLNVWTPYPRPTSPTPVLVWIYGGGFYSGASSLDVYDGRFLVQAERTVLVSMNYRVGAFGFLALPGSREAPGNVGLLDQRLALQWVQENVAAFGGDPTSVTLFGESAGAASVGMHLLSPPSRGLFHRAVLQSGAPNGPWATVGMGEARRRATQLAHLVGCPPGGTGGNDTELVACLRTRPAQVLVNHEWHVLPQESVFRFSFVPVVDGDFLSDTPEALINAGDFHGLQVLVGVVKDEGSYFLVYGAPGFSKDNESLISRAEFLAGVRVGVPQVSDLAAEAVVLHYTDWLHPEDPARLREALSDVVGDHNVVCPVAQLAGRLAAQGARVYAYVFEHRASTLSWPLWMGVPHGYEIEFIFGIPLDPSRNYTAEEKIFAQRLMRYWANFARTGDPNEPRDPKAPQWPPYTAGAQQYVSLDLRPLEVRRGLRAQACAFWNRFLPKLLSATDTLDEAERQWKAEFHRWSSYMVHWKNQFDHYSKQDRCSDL
Cholinesterase, sequence (P06276 whole entry): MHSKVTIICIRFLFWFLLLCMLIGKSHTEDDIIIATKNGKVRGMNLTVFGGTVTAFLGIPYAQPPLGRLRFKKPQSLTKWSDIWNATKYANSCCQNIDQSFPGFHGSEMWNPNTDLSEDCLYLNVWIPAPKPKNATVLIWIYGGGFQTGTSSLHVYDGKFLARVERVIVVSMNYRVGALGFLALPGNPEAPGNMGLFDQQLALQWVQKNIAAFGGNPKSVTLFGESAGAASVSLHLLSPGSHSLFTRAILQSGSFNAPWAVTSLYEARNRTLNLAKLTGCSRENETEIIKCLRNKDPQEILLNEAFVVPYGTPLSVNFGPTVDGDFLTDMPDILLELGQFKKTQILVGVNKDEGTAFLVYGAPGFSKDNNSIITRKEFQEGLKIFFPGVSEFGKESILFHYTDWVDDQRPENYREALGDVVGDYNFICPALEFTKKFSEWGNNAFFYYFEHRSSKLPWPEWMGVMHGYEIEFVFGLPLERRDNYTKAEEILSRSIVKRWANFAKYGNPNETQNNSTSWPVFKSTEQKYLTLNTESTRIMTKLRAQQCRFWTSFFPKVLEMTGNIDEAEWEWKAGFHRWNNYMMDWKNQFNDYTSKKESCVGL

Q: What does the source list for `COc1cc(/C=C/C(=O)Nc2ccccc2)ccc1OCCCN1CCCC1`?
A: Ratio IC50 (Homo sapiens): 0.38; IC50 (Acetylcholinesterase): 37.1 µM; logD [1]: 1.57; IC50 (Cholinesterase): 14.2 µM; IC50 [2]: > 500 µM

Q: What does the source list for `CCOC(=O)/C=C/c1ccc(OCCCCCCN(CC)CC)c(OC)c1`?
A: Ratio IC50 (Homo sapiens): 5.87; IC50 (Acetylcholinesterase): 1.94 µM; logD [1]: 1.8; IC50 (Cholinesterase): 11.4 µM; IC50 [2]: > 500 µM

Q: Which results are given for `COc1cc(/C=C/C(=O)Nc2ccccc2)ccc1OCCCCCCCCCCN(C)C`?
A: Ratio IC50 (Homo sapiens): 2.07; IC50 (Acetylcholinesterase): 9.93 µM; logD [1]: 1.8; IC50 (Cholinesterase): 20.6 µM; IC50 [2]: > 500 µM

Q: With `CCN(CC)CCCCCCCCOc1ccc(/C=C/C(=O)Nc2ccccc2)cc1OC` as the compound, how does the Ratio IC50 (Homo sapiens) read?
A: 2.93

Q: What about the IC50 (Acetylcholinesterase) of the same compound?
A: 1.36 µM

Q: What about the logD [1] of the same compound?
A: 1.75

Q: What about the IC50 (Cholinesterase) of the same compound?
A: 3.98 µM

Q: What about the IC50 [2] of the same compound?
A: > 500 µM

Q: For `COc1cc(/C=C/C(=O)O)ccc1OCCCCCCN1CCCCC1`, which Ratio IC50 (Homo sapiens) is on record?
A: 3.2

Q: And the IC50 (Acetylcholinesterase)?
A: 45.6 µM

Q: What about the logD [1] of the same compound?
A: 1.32

Q: What about the IC50 (Cholinesterase) of the same compound?
A: 146 µM

Q: What about the IC50 [2] of the same compound?
A: > 500 µM

Q: With `COc1cc(/C=C/C(=O)Nc2ccccc2)ccc1OCCCCCCCCN1CCCCC1` as the compound, how does the Ratio IC50 (Homo sapiens) read?
A: 1.32

Q: What about the IC50 (Acetylcholinesterase) of the same compound?
A: 4.12 µM

Q: And the logD [1]?
A: 1.79

Q: And the IC50 (Cholinesterase)?
A: 5.45 µM

Q: What about the IC50 [2] of the same compound?
A: > 500 µM

Q: What does the source list for `CCN(CC)CCCCCOc1ccc(/C=C/C(=O)Nc2ccccc2)cc1OC`?
A: Ratio IC50 (Homo sapiens): 1.17; IC50 (Acetylcholinesterase): 19 µM; logD [1]: 1.63; IC50 (Cholinesterase): 22.1 µM; IC50 [2]: > 500 µM

Q: What does the source list for `COc1cc(/C=C/C(=O)Nc2ccccc2)ccc1OCCCCCN(C)C`?
A: Ratio IC50 (Homo sapiens): 0.37; IC50 (Acetylcholinesterase): 33 µM; logD [1]: 1.61; IC50 (Cholinesterase): 12.1 µM; IC50 [2]: > 500 µM

Q: What does the source list for `COc1cc(/C=C/C(=O)Nc2ccccc2)ccc1OCCCCN(C)C`?
A: Ratio IC50 (Homo sapiens): 0.26; IC50 (Acetylcholinesterase): 100 µM; logD [1]: 1.57; IC50 (Cholinesterase): 25.9 µM; IC50 [2]: > 500 µM

Q: Which Ratio IC50 (Homo sapiens) does the source give for `COc1cc(/C=C/C(=O)Nc2ccccc2)ccc1OCCCN(C)C` here?
A: 0.59

Q: What about the IC50 (Acetylcholinesterase) of the same compound?
A: 33.9 µM

Q: What about the logD [1] of the same compound?
A: 1.55

Q: What about the IC50 (Cholinesterase) of the same compound?
A: 20 µM

Q: What about the IC50 [2] of the same compound?
A: > 500 µM

Q: For `COc1cc(/C=C/C(=O)Nc2ccccc2)ccc1OCCCCCCCCN1CCCC1`, which Ratio IC50 (Homo sapiens) is on record?
A: 1.38

Q: What about the IC50 (Acetylcholinesterase) of the same compound?
A: 2.91 µM

Q: And the logD [1]?
A: 1.78

Q: And the IC50 (Cholinesterase)?
A: 4.03 µM

Q: And the IC50 [2]?
A: > 500 µM

Q: For `COc1cc(/C=C/C(=O)Nc2ccccc2)ccc1OCCCCCCCCN(C)C`, which Ratio IC50 (Homo sapiens) is on record?
A: 1.16

Q: And the IC50 (Acetylcholinesterase)?
A: 8.95 µM

Q: And the logD [1]?
A: 1.74

Q: And the IC50 (Cholinesterase)?
A: 10.4 µM

Q: What about the IC50 [2] of the same compound?
A: > 500 µM

Q: What does the source list for `CCN(CC)CCCOc1ccc(/C=C/C(=O)Nc2ccccc2)cc1OC`?
A: Ratio IC50 (Homo sapiens): 0.71; IC50 (Acetylcholinesterase): 23.7 µM; logD [1]: 1.57; IC50 (Cholinesterase): 16.9 µM; IC50 [2]: > 500 µM

Q: With `CCOC(=O)/C=C/c1ccc(OCCCCCCN2CCCCC2)c(OC)c1` as the compound, how does the Ratio IC50 (Homo sapiens) read?
A: 15.8

Q: What about the IC50 (Acetylcholinesterase) of the same compound?
A: 2.65 µM

Q: And the logD [1]?
A: 1.81

Q: What about the IC50 (Cholinesterase) of the same compound?
A: 41.8 µM

Q: What about the IC50 [2] of the same compound?
A: > 500 µM

Q: For `COc1cc(/C=C/C(=O)Nc2ccccc2)ccc1OCCCCN1CCCC1`, which Ratio IC50 (Homo sapiens) is on record?
A: 0.16

Q: And the IC50 (Acetylcholinesterase)?
A: 24.4 µM

Q: And the logD [1]?
A: 1.6

Q: What about the IC50 (Cholinesterase) of the same compound?
A: 3.83 µM

Q: What about the IC50 [2] of the same compound?
A: > 500 µM

Q: Which results are given for `CCOC(=O)/C=C/c1ccc(OCCCCCCCCN(CC)CC)c(OC)c1`?
A: Ratio IC50 (Homo sapiens): 8.37; IC50 (Acetylcholinesterase): 1.56 µM; logD [1]: 1.98; IC50 (Cholinesterase): 13 µM; IC50 [2]: > 500 µM

Q: What does the source list for `COc1cc(/C=C/C(=O)Nc2ccccc2)ccc1O`?
A: IC50 (Acetylcholinesterase): > 500 µM; logD [1]: 1.42; IC50 (Cholinesterase): > 500 µM; IC50 [2]: > 500 µM

Q: What does the source list for `COc1cc(/C=C/C(=O)Nc2ccccc2)ccc1OCCCCCCCCCCN1CCCCC1`?
A: Ratio IC50 (Homo sapiens): 0.44; IC50 (Acetylcholinesterase): 11.1 µM; logD [1]: 1.83; IC50 (Cholinesterase): 4.84 µM; IC50 [2]: > 500 µM

Q: What does the source list for `COc1cc(/C=C/C(=O)Nc2ccccc2)ccc1OCCN(C)C`?
A: Ratio IC50 (Homo sapiens): 1; IC50 (Acetylcholinesterase): 23.2 µM; logD [1]: 1.5; IC50 (Cholinesterase): 23.3 µM; IC50 [2]: > 500 µM
